Test results: ChEMBL document CHEMBL5107939, “Optimization of brain-penetrant picolinamide derived leucine-rich repeat kinase 2 (LRRK2) inhibitors” (RSC Med Chem, 2021)

Tests used:
[1] = In vivo inhibition of LRRK2 in CD rat assessed as reduction in serine 935 phosphorylated LRRK2 in striatum at 30 mg/kg, po and measured after 2 hrs by MSD immunoassay; type: functional
Summary of the method: (§1)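 Male CD rats (125-150 g) dosed orally with compound suspended in 10% Tween 80 (5 mL/kg) or vehicle, euthanized by CO2 2 h later; striatum dissected, frozen on dry ice; pSer935 LRRK2 measured by MSD immunoassay as pSer935/total LRRK2 ratio, mean ± S.E.M.; one-way ANOVA with Dunnett's post hoc test.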

[2] = molecular target: T1, Leucine-rich repeat serine/threonine-protein kinase 2 (Homo sapiens, UniProt Q5S007, G2019S); experiment: Inhibition of human LRRK2 G2019S mutant expressed in human SH-SY5Y cells assessed as inhibition of tetracycline induced LRRK2 phosphorylation at Ser935 residue incubated for 90 mins by MSD assay; type: cell-based
Summary of the method: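 SH-SY5Y neuroblastoma cells carrying LRRK2 G2019S, grown in DMEM/F-12 with GlutaMax, 10% Tet-free FBS, nonessential amino acids and pen-strep at 37 °C, 5% CO2. Expression induced with Tet (2 µg/ml) 48-72 h before treatment. Compound exposure 90 min. Lysates captured on anti-LRRK2-coated MSD plates, probed for pSer935 or total LRRK2 with Sulfo-Tag read-out. IC50 from standard 4P fit of % inhibition.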

Homo sapiens [3] = species: Homo sapiens; experiment: Selectivity ratio, ratio of IC50 for inhibition of CLK2 (unknown origin) to IC50 for inhibition of recombinant human GST20 tagged truncated LRRK2 G2019S mutant
[4] = Brain to plasma permeability coefficient, Kp in CD rat plasma assessed as unbound fraction at 3 to 100 mg/kg, po and measured after 2 hrs by LC/MS/MS analysis; type: ADME, organism-based; conditions: in vivo, dose 3-100 mg/kg
[5] = Mutagenicity in Salmonella typhimurium TA1535 at 30 to 5000 ug in presence of S9 metabolic activation system for 48 hrs by ames test; type: toxicity, Salmonella enterica subsp. enterica serovar Typhimurium; conditions: in vitro, dose 30-5000 µg
Summary of the method: (§2)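 Plate incorporation Ames test with S9 from phenobarbital/beta-naphthoflavone-induced male Wistar Han rat liver; 30, 100, 300, 1000, 3000, 5000 µg/plate; triplicate minimal glucose agar plates with trace histidine; 48 h at 37 °C; positive if 2-fold revertant increase over vehicle with dose relation.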

[6] = Mutagenicity in Salmonella typhimurium TA98 at 30 to 5000 ug in presence of S9 metabolic activation system for 48 hrs by ames test; type: toxicity, Salmonella enterica subsp. enterica serovar Typhimurium; conditions: dose 30-5000 µg; summary of the method: as §2
Homo sapiens [7] = species: Homo sapiens; experiment: Selectivity of inhibition of human LRRK2 to human MINK1
[8] = molecular target: Dual specificity protein kinase CLK2 (Homo sapiens, UniProt P49760); experiment: Inhibition of CLK2 (unknown origin) assessed as substrate phosphorylation using coumarin and fluorescein-labeled peptide as substrate incubated for 1 hr by Z'-LYTE kinase assay
Summary of the method: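 CLK2 Z'-LYTE coupled-enzyme kit format, 10-point titration from DMSO; enzyme, substrate and compound reacted 1 h at ambient temperature; after development solution, read at excitation 400 nm; activity from coumarin 445 nm/fluorescein 520 nm emission ratio.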

[9] = In vivo inhibition of LRRK2 in CD rat assessed as reduction in serine 935 phosphorylated LRRK2 in striatum at 100 mg/kg, po and measured after 2 hrs by MSD immunoassay; type: functional; summary of the method: as §1
[10] = Inhibition of calcium channel (unknown origin); design: species or system Homo sapiens
[11] = molecular target: Adenosine receptor A2a (Homo sapiens) (UniProt P29274); experiment: Inhibition of human adenosine A2A receptor at 10 uM by radioligand binding assay
Summary of the method: (§3)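 Single-concentration radioligand binding screen (Eurofins Panlabs); IC50 by non-linear least-squares regression; Ki via Cheng-Prusoff from observed IC50, radioligand concentration and historical KD; Hill coefficient reported.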

[12] = Mutagenicity in Salmonella typhimurium TA100 at 30 to 5000 ug in presence of S9 metabolic activation system for 48 hrs by ames test; type: toxicity, Salmonella enterica subsp. enterica serovar Typhimurium; conditions: dose 30-5000 µg; summary of the method: as §2
[13] = Plasma clearance in po dosed Beagle dog and measured upto 24 hrs by LC-MS/MS analysis; type: ADME, organism-based, Canis lupus familiaris
[14] = Oral bioavailability in CD rat measured after 120 mins by LC-MS/MS analysis; type: ADME, organism-based; conditions: in vivo
[15] = test system: P-gp (rat Mdr1a) (Homo sapiens); experiment: Substrate activity at P-gp (unknown origin) expressed in LLC-PK1 cells transfected with rat Mdr1a assessed as apparent permeability at 0.1 uM incubated for 3 hrs by LC-MSMS analysis; type: ADME, cell-based
Homo sapiens [16] = species: Homo sapiens; experiment: Selectivity of inhibition of human LRRK2 to human CLK2
[17] = Intrinsic clearance in po dosed CD rat measured after 120 mins by LC-MS/MS analysis; type: ADME, organism-based; conditions: in vivo, 2 h
Homo sapiens [18] = species: Homo sapiens; experiment: Selectivity of inhibition of human LRRK2 to human IRAK4
[19] = Intrinsic clearance in po dosed Beagle dog and measured upto 24 hrs by LC-MS/MS analysis; type: ADME, organism-based, Canis lupus familiaris; conditions: in vivo
[20] = Oral bioavailability in Beagle dog and measured upto 24 hrs by LC-MS/MS analysis; type: ADME, organism-based, Canis lupus familiaris; conditions: in vivo
[21] = molecular target: Substance-P receptor (Homo sapiens) (UniProt P25103); experiment: Inhibition of human tachykinin NK1 receptor at 10 uM by radioligand binding assay; summary of the method: as §3
[22] = molecular target: T2, Adenosine receptor A1 (Homo sapiens) (UniProt P30542); experiment: Inhibition of human adenosine A1 receptor at 10 uM by radioligand binding assay; summary of the method: as §3
T2 sequence (whole entry): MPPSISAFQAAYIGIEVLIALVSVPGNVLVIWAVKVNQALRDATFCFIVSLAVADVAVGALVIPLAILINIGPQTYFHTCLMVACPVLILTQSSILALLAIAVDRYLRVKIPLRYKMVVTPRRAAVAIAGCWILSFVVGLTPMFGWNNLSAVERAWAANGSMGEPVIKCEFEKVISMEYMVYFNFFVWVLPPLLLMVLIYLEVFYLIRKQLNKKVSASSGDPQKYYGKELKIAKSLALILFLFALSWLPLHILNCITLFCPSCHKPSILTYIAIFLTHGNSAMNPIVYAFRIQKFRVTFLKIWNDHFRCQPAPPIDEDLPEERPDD

Cavia porcellus = species: Cavia porcellus; experiment: Inhibition of guinea pig adenosine transporter at 1 uM by radioligand binding assay; summary of the method: as §3
[23] = molecular target: T1, Leucine-rich repeat serine/threonine-protein kinase 2; experiment: Inhibition of recombinant human GST20 tagged truncated LRRK2 G2019S mutant assessed as substrate phosphorylation preincubated for 15 mins followed by substrate addition and measured after 90 mins using fluorescein-labeled LRRK2tide as substrate in presence of ATP by TR-FRET based Lanthascreen kinase activity assay
Summary of the method: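 Enzyme 1.25 nM in 50 mM Tris pH 8.5, 10 mM MgCl2, 0.01% Brij-35, 1 mM EGTA, 2 mM DTT, 0.05 mM orthovanadate. Compound (top 9.99 µM in DMSO, ten-point serial dilution) preincubated 15 min at RT. […] Stopped with EDTA plus 2 nM Tb anti-pERM, 1 h RT. 520/495 nm ratio read. IC50 from 4-parameter logistic fit, mean of several runs.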

[24] = Toxicity in CD rat assessed micronucleus induction in bone marrow at 50 to 100 mg/kg, po BID administered for 4 days; type: organism-based; conditions: in vivo, 96 h, dose 50-100 mg/kg, time 4 day
[25] = In vivo inhibition of LRRK2 in CD rat assessed as reduction in serine 935 phosphorylated LRRK2 in striatum at 3 mg/kg, po and measured after 2 hrs by MSD immunoassay; type: functional; summary of the method: as §1
[26] = MRT in po dosed CD rat measured after 120 mins by LC-MS/MS analysis; type: ADME, organism-based; conditions: in vivo
[27] = In vivo inhibition of LRRK2 in CD rat assessed as reduction in serine 935 phosphorylated LRRK2 in striatum at 10 mg/kg, po and measured after 2 hrs by MSD immunoassay; type: functional; summary of the method: as §1
[28] = Drug metabolism in rat hepatocytes assessed as (R)-2-(1-(4-amino-5-(trifluoromethyl)pyridin-2-yl)pyrrolidin-3-yl)propan-2-ol metabolite formation compound at 0.3 uM and measured after 120 mins by LC-MS/MS analysis; type: ADME, cell-based, Hepatocyte; conditions: 2 h
[29] = Drug metabolism in human hepatocytes assessed as (R)-2-(1-(4-amino-5-(trifluoromethyl)pyridin-2-yl)pyrrolidin-3-yl)propan-2-ol metabolite formation compound at 0.3 uM and measured after 120 mins by LC-MS/MS analysis; type: ADME, cell-based, Hepatocyte; conditions: 2 h
[30] = MRT in po dosed Beagle dog and measured upto 24 hrs by LC-MS/MS analysis; type: ADME, organism-based, Canis lupus familiaris; conditions: in vivo
[31] = Plasma clearance in po dosed CD rat measured after 120 mins by LC-MS/MS analysis; type: ADME, organism-based
[32] = Toxicity in CD rat assessed clinical signs of toxicity at 50 to 100 mg/kg, po BID administered for 4 days; type: organism-based; conditions: in vivo, 96 h, dose 50-100 mg/kg, time 4 day
[33] = molecular target: Voltage-gated inwardly rectifying potassium channel KCNH2 (Homo sapiens, UniProt Q12809); experiment: Inhibition of human ERG tail current in cells at -80 mV holding potential by PatchXpress automated patch clamp assay; type: toxicity
[34] = molecular target: Sodium channel protein type 5 subunit alpha (Homo sapiens, UniProt Q14524); experiment: Inhibition of human NaV1.5 expressed in HEK293 by PatchXpress automated patch clamp assay; type: cell-based

T1 sequence (Q5S007 whole entry G2019S): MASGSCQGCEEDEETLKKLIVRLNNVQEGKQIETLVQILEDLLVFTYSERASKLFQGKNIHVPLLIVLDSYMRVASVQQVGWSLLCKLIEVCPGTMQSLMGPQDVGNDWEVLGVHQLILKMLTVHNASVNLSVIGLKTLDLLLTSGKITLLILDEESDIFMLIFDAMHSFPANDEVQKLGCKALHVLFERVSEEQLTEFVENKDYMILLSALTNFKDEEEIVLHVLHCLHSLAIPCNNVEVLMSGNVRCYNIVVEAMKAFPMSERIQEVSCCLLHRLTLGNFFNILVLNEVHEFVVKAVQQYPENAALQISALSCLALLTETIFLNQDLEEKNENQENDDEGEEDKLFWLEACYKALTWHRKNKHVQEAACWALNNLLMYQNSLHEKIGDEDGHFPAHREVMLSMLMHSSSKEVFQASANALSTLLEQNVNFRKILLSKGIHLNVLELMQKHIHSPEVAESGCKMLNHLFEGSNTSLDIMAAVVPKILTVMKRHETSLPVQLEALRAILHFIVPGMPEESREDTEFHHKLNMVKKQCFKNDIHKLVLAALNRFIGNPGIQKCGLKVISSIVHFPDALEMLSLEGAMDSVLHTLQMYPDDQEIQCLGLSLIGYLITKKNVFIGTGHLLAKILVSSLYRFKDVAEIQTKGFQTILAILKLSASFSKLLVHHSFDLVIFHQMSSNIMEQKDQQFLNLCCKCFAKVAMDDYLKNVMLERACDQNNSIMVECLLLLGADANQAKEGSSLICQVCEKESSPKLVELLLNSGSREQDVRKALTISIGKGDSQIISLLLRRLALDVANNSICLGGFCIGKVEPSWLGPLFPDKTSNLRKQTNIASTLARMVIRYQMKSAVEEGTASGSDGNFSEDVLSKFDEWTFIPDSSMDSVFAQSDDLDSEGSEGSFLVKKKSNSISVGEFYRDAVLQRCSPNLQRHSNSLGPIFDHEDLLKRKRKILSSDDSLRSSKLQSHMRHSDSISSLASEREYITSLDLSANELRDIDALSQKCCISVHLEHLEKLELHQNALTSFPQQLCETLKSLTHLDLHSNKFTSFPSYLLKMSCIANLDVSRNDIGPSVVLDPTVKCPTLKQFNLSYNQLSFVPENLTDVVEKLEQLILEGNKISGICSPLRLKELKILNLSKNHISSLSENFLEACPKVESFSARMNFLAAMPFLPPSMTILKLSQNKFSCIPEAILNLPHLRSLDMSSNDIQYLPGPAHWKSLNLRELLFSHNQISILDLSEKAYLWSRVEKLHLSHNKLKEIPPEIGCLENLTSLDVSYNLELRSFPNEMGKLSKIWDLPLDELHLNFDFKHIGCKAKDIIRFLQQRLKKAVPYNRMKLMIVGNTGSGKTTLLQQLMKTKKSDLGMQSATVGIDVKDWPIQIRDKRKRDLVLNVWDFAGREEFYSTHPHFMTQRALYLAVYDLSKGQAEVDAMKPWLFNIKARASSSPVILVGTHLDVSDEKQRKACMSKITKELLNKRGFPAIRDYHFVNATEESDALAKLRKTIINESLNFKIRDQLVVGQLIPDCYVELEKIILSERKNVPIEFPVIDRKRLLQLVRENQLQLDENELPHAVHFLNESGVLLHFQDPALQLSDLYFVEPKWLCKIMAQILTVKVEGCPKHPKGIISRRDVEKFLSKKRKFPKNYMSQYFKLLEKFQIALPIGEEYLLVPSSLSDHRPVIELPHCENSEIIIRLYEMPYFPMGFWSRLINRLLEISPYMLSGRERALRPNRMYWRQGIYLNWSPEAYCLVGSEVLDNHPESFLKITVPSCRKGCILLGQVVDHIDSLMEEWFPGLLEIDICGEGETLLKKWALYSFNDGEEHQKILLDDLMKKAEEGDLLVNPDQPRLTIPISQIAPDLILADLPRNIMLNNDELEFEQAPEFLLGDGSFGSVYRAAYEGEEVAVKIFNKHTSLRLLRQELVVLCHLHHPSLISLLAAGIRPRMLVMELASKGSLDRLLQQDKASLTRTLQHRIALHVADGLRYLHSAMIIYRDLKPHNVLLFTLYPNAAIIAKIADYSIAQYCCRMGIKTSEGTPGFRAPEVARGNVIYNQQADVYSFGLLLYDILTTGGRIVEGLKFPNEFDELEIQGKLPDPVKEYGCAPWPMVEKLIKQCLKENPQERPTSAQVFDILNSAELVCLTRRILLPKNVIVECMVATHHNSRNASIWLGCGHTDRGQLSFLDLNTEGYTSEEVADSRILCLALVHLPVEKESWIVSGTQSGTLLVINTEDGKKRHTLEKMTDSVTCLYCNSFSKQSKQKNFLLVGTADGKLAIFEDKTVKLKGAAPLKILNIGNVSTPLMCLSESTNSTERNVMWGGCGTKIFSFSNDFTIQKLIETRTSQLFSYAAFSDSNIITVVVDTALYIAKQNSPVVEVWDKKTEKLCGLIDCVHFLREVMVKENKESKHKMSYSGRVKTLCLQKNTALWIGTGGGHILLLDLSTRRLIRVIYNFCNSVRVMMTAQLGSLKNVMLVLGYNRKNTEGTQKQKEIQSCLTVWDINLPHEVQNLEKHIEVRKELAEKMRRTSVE
Chain of Dual specificity protein kinase CLK2 (P49760 whole entry): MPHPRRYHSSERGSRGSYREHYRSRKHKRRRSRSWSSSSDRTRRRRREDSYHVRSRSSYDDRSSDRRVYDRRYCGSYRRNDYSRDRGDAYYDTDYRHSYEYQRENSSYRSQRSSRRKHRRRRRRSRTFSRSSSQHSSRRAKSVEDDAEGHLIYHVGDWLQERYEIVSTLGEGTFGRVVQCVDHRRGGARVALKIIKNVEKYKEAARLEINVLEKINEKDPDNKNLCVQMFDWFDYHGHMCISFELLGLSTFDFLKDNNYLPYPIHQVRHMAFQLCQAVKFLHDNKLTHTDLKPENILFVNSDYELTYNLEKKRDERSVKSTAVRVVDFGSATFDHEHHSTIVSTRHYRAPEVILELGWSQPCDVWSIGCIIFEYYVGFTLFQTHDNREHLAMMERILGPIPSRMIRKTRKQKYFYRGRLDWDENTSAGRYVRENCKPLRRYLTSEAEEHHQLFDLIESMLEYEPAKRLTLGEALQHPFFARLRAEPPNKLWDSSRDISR
Chain of Voltage-gated inwardly rectifying potassium channel KCNH2 (Q12809 whole entry): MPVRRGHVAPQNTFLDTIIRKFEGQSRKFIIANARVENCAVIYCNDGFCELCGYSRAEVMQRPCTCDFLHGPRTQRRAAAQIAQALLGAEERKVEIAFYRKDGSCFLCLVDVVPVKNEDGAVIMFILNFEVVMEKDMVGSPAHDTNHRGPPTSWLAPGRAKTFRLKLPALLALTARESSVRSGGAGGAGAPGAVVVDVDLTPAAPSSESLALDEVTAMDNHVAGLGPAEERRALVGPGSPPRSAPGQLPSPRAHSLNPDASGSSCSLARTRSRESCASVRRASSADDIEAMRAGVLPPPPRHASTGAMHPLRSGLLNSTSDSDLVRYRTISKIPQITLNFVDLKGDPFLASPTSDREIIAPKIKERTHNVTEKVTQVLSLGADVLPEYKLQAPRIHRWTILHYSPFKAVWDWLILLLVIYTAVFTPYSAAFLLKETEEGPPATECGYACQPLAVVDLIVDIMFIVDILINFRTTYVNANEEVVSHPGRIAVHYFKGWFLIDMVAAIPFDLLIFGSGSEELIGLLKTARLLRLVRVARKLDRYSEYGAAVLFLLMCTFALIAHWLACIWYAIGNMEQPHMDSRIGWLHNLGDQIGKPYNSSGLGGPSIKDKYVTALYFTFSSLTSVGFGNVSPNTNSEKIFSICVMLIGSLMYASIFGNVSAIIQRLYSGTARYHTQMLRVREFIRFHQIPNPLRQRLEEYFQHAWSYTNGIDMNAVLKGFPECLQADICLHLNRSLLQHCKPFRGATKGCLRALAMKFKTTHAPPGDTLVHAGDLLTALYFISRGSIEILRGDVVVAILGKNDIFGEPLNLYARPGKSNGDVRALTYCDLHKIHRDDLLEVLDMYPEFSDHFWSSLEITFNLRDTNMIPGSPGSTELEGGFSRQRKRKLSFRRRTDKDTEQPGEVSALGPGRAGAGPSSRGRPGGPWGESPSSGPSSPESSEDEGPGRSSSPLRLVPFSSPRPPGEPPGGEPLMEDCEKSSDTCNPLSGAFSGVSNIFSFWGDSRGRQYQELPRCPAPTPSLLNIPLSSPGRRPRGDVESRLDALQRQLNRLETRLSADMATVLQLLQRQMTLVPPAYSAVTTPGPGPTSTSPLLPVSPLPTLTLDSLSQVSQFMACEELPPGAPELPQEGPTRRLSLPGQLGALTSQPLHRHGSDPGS
Chain of Substance-P receptor (Homo sapiens) (P25103 whole entry): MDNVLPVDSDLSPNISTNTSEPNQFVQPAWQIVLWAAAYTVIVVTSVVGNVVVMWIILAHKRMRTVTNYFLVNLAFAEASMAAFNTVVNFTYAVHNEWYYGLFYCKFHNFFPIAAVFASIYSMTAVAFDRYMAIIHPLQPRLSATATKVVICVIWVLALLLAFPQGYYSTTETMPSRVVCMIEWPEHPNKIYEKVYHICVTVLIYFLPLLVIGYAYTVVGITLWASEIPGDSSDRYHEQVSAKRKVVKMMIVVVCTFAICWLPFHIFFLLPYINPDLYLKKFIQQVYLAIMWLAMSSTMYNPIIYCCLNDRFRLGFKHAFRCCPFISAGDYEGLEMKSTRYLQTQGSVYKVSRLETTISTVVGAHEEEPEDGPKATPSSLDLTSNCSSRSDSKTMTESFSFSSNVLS
Chain of Adenosine receptor A2a (Homo sapiens) (P29274 whole entry): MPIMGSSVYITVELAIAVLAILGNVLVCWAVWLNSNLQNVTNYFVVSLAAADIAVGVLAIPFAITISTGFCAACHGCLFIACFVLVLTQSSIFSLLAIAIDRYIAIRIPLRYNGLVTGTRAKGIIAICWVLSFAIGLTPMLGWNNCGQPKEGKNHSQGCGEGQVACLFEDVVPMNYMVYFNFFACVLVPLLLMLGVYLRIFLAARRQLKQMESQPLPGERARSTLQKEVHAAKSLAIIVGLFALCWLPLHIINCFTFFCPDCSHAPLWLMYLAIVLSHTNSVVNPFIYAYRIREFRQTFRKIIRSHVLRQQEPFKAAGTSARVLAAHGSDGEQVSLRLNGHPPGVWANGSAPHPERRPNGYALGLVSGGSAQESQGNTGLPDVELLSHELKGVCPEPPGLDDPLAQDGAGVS

Cn1cc(-c2cccc(C(=O)Nc3cc(N4CC[C@@H](C(C)(C)O)C4)ncc3C(F)(F)F)n2)cn1
inhibition in vivo at 30 mg/kg [1]: 35%
IC50 [2]: 0.0025 µM
Ratio IC50 (Homo sapiens [3]): 63
Kp [4]: 0.6
Activity [5]: Non-Toxic
Activity [6]: Non-Toxic
Selectivity ratio (Homo sapiens [7]): > 100
IC50 [8]: 0.063 µM
inhibition in vivo at 100 mg/kg [9]: 56%
IC50 [10]: 21.8 µM
inhibition [11]: > 50%
Activity [12]: Non-Toxic
CL/F [13]: 15 mL/min/kg
bioavailability [14]: 16%
Papp at 3 h, 0.1 µM [15]: 35 ×10⁻⁶ cm/s
Selectivity ratio (Homo sapiens [16]): > 100
CL [17]: 5722 mL/min/kg
Selectivity ratio (Homo sapiens [18]): > 100
CL [19]: 14531 mL/min/kg
bioavailability [20]: 43%
inhibition [21]: > 50%
inhibition [22]: > 50%
inhibition (Cavia porcellus): > 50%
IC50 [23]: 0.001 µM
Activity [24]: Non-Toxic
inhibition in vivo at 3 mg/kg [25]: 2%
MRT [26]: 5.2 h
inhibition in vivo at 10 mg/kg [27]: 13%
Drug metabolism [28]: Metabolite_Detected
Drug metabolism [29]: Metabolite_Detected
MRT [30]: 3.6 h
CL/F [31]: 10 mL/min/kg
Activity [32]: Non-Toxic
IC50 [33]: 7.6 µM
IC50 [34]: 29.9 µM
